From ChEMBL document CHEMBL3297671, “Identification and bioactivity of 3-epi-xestoaminol C isolated from the New Zealand brown alga Xiphophora chondrophylla” (J Nat Prod, 2014)
≈ marks a conversion by molar mass, not a printed value. Calls of active or inactive are those of the source. No cut-off for these calls is given here.

Legend:
Pseudomonas aeruginosa [1] = assay: Antimicrobial activity against Pseudomonas aeruginosa PAO1 after 16 hrs by serial dilution method; format: functional, organism-based
Pseudomonas aeruginosa [2] = assay: Antimicrobial activity against Pseudomonas aeruginosa PAO1 assessed as compound level causing less than 2% growth after 16 hrs by serial dilution method; format: functional
Staphylococcus aureus [3] = assay: Antimicrobial activity against Staphylococcus aureus ATCC 25923 after 16 hrs by serial dilution method; format: functional, organism-based; conditions: ATCC 25923, 16 h
Escherichia coli [4] = assay: Antimicrobial activity against Escherichia coli ATCC 25922 assessed as compound level causing less than 2% growth after 16 hrs by serial dilution method; format: functional; conditions: ATCC 25922, 16 h
Escherichia coli [5] = assay: Antimicrobial activity against Escherichia coli ATCC 25922 after 16 hrs by serial dilution method; format: functional, organism-based; conditions: ATCC 25922, 16 h
Staphylococcus aureus [6] = assay: Antimicrobial activity against Staphylococcus aureus ATCC 25923 assessed as compound level causing less than 2% growth after 16 hrs by serial dilution method; format: functional; conditions: ATCC 25923, 16 h
Outline: (§1)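 Values are read from dose-response curves. No IC50 is calculated where the curve is too steep.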

Saccharomyces cerevisiae [7] = assay: Antimicrobial activity against Saccharomyces cerevisiae assessed as compound level causing less than 2% growth after 16 hrs by serial dilution method; format: functional; outline: as §1
Saccharomyces cerevisiae [8] = assay: Antimicrobial activity against Saccharomyces cerevisiae after 16 hrs by serial dilution method; format: functional, organism-based; outline: as §1
HL-60 [9] = assay: Cytotoxicity against human HL60 cells assessed as compound level causing less than 2% growth after 48 hrs by MTT assay; format: functional
HL-60 [10] = assay: Cytotoxicity against human HL60 cells after 48 hrs by MTT assay; format: functional, cell-based; conditions: HL-60, 48 h
[11] = Cytotoxicity against human HEK cells after 48 hrs by MTT assay; format: functional, cell-based; conditions: HEK293, 48 h
[12] = Cytotoxicity against human HEK cells assessed as compound level causing less than 2% growth after 48 hrs by MTT assay; format: functional, HEK293

| Compound | IC50 (Pseudomonas aeruginosa [1]; Pseudomonas aeruginosa, PAO1, 16 h, read-out: IC50) [µM] | MIC (Pseudomonas aeruginosa [2]; PAO1, 16 h) [µM] | IC50 (Staphylococcus aureus [3]) [µM] | MIC (Escherichia coli [4]) [µM] | IC50 (Escherichia coli [5]) [µM] | MIC (Staphylococcus aureus [6]) [µM] | MIC (Saccharomyces cerevisiae [7]) | IC50 (Saccharomyces cerevisiae [8]) [µM] | MIC (HL-60 [9]) [µM] | IC50 (Pseudomonas aeruginosa [1]) | MIC (Pseudomonas aeruginosa [2]) | IC50 (HL-60 [10]) [µM] | IC50 [11] [µM] | MIC [12] [µM] |
| --- | --- | --- | --- | --- | --- | --- | --- | --- | --- | --- | --- | --- | --- | --- |
| CN(C)[C@@H]1C(O)=C(C(N)=O)C(=O)[C@@]2(O)C(O)=C3C(=O)c4c(O)cccc4[C@@](C)(O)[C@H]3C[C@@H]12 [TETRACYCLINE] | 143 | > 500 | 5.7 | ≥ 500 | 26.4 | 62.5 (≈ 27.8 µg/mL) | – | – | – | – | – | – | – | – |
| C[C@@H]1C[C@@H]([C@H](O)CC2CC(=O)NC(=O)C2)C(=O)[C@@H](C)C1 [CYCLOHEXIMIDE] | – | – | – | – | – | – | 1 µM (≈ 0.281 µg/mL) | 0.04 | – | – | – | – | – | – |
| CCCCCCCCCCC[C@H](O)[C@H](C)N | – | – | 17 | 32.6 (≈ 7.48 µg/mL) | – | 65.1 (≈ 14.9 µg/mL) | inactive | 17.1 | 32.7 (≈ 7.5 µg/mL) | Not Active | inactive | 8.8 | 18 | 32.7 (≈ 7.5 µg/mL) |
